Data as given in ChEMBL document CHEMBL2331438, “An efficient domino reaction in ionic liquid: synthesis and biological evaluation of some pyrano- and thiopyrano-fused heterocycles” (2013).
≈ marks a conversion by molar mass, not a printed value.

What was measured:
Clostridium tetani = assay: Antibacterial activity against Clostridium tetani MTCC 449 after 24 hrs by broth microdilution method; assay type: functional
Bacillus subtilis = assay: Antibacterial activity against Bacillus subtilis MTCC 441 after 24 hrs by broth microdilution method; assay type: functional
Escherichia coli = assay: Antibacterial activity against Escherichia coli MTCC 443 after 24 hrs by broth microdilution method; assay type: functional
Salmonella typhi = assay: Antibacterial activity against Salmonella typhi MTCC 98 after 24 hrs by broth microdilution method; assay type: functional, Salmonella enterica subsp. enterica serovar Typhi
Aspergillus fumigatus = assay: Antifungal activity against Aspergillus fumigatus MTCC 3008 after 48 hrs by broth microdilution method; assay type: functional
Candida albicans = assay: Antifungal activity against Candida albicans MTCC 227 after 48 hrs by broth microdilution method; assay type: functional
[1] = system: Mycobacterium tuberculosis; assay: Antimycobacterial activity against Mycobacterium tuberculosis H37Rv at 250 ug/ml; assay type: functional
How it was run: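 M. tuberculosis H37Rv tested on L.J. (Löwenstein–Jensen) medium.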

Vibrio cholerae = assay: Antibacterial activity against Vibrio cholerae MTCC 3906 after 24 hrs by broth microdilution method; assay type: functional
Streptococcus pneumoniae = assay: Antibacterial activity against Streptococcus pneumoniae MTCC 1936 after 24 hrs by broth microdilution method; assay type: functional
[2] = Antioxidant activity assessed as ascorbic acid equivalent ferric ion reducing activity per 100 gram at 200 ug/ml by FRAP assay; assay type: functional
[3] = Salmonella enterica, MTCC 98, 24 h

Molecule: Cc1ccc(-n2nc(C)c3c2OC[C@H]2CSc4nc5c(C)cccc5cc4[C@@H]32)cc1
- MIC (Clostridium tetani; MTCC 449, 24 h): 250 mg/L (≈ 605 µM)
- MIC (Bacillus subtilis; MTCC 441, 24 h): 200 mg/L (≈ 484 µM)
- MIC (Escherichia coli; MTCC 443, 24 h): 100 mg/L (≈ 242 µM)
- MIC (Salmonella typhi; [3]): 125 mg/L (≈ 302 µM)
- MIC (Aspergillus fumigatus; MTCC 3008, 48 h): 200 mg/L (≈ 484 µM)
- MIC (Candida albicans; MTCC 227, 48 h): 1000 mg/L (≈ 2420 µM)
- inhibition at 250 µg/mL [1]: 63%
- MIC (Vibrio cholerae; MTCC 3906, 24 h): 125 mg/L (≈ 302 µM)
- MIC (Streptococcus pneumoniae; MTCC 1936, 24 h): 200 mg/L (≈ 484 µM)
- Activity [2]: 112 mmol

Molecule: Cc1nn(-c2cc(Cl)ccc2Cl)c2c1[C@@H]1c3cc4ccccc4nc3SC[C@@H]1CO2
- MIC (Bacillus subtilis; MTCC 441, 24 h): 100 mg/L (≈ 220 µM)
- MIC (Escherichia coli; MTCC 443, 24 h): 250 mg/L (≈ 550 µM)
- MIC (Aspergillus fumigatus; MTCC 3008, 48 h): > 1000 mg/L
- MIC (Candida albicans; MTCC 227, 48 h): 500 mg/L (≈ 1100 µM)
- MIC (Streptococcus pneumoniae; MTCC 1936, 24 h): 200 mg/L (≈ 440 µM)
- Activity [2]: 158 mmol

Molecule: Cc1nn(-c2ccccc2)c2c1[C@@H]1c3cc4cccc(C)c4nc3SC[C@@H]1C(C)(C)O2 (single isomer, unassigned)
- MIC (Clostridium tetani; MTCC 449, 24 h): 100 mg/L (≈ 234 µM)
- MIC (Bacillus subtilis; MTCC 441, 24 h): 250 mg/L (≈ 585 µM)
- MIC (Escherichia coli; MTCC 443, 24 h): 200 mg/L (≈ 468 µM)
- MIC (Salmonella typhi; [3]): 100 mg/L (≈ 234 µM)
- MIC (Aspergillus fumigatus; MTCC 3008, 48 h): 1000 mg/L (≈ 2340 µM)
- MIC (Candida albicans; MTCC 227, 48 h): > 1000 mg/L
- inhibition at 250 µg/mL [1]: 49%
- MIC (Vibrio cholerae; MTCC 3906, 24 h): 125 mg/L (≈ 292 µM)
- MIC (Streptococcus pneumoniae; MTCC 1936, 24 h): 100 mg/L (≈ 234 µM)
- Activity [2]: 83.5 mmol

Molecule: Cc1nn(-c2cc(Cl)ccc2Cl)c2c1[C@@H]1c3c(ccc4c(C)cc(=O)oc34)OC[C@@H]1CO2
- MIC (Clostridium tetani; MTCC 449, 24 h): 250 mg/L (≈ 533 µM)
- MIC (Bacillus subtilis; MTCC 441, 24 h): 200 mg/L (≈ 426 µM)
- MIC (Escherichia coli; MTCC 443, 24 h): 125 mg/L (≈ 266 µM)
- MIC (Salmonella typhi; [3]): 250 mg/L (≈ 533 µM)
- MIC (Aspergillus fumigatus; MTCC 3008, 48 h): > 1000 mg/L
- MIC (Candida albicans; MTCC 227, 48 h): 250 mg/L (≈ 533 µM)
- inhibition at 250 µg/mL [1]: 28%
- MIC (Vibrio cholerae; MTCC 3906, 24 h): 100 mg/L (≈ 213 µM)
- MIC (Streptococcus pneumoniae; MTCC 1936, 24 h): 200 mg/L (≈ 426 µM)
- Activity [2]: 184 mmol

Molecule: Cc1nn(-c2ccccc2)c2c1[C@@H]1c3cc4cccc(C)c4nc3SC[C@@H]1CO2
- MIC (Clostridium tetani; MTCC 449, 24 h): 200 mg/L (≈ 501 µM)
- MIC (Bacillus subtilis; MTCC 441, 24 h): 100 mg/L (≈ 250 µM)
- MIC (Escherichia coli; MTCC 443, 24 h): 250 mg/L (≈ 626 µM)
- MIC (Salmonella typhi; [3]): 200 mg/L (≈ 501 µM)
- MIC (Aspergillus fumigatus; MTCC 3008, 48 h): 250 mg/L (≈ 626 µM)
- MIC (Candida albicans; MTCC 227, 48 h): 1000 mg/L (≈ 2500 µM)
- inhibition at 250 µg/mL [1]: 38%
- MIC (Vibrio cholerae; MTCC 3906, 24 h): 250 mg/L (≈ 626 µM)
- MIC (Streptococcus pneumoniae; MTCC 1936, 24 h): 250 mg/L (≈ 626 µM)
- Activity [2]: 160 mmol

Molecule: Cc1nn(-c2ccc([N+](=O)[O-])cc2)c2c1[C@@H]1c3c(ccc4c(C)cc(=O)oc34)OC[C@@H]1CO2
- MIC (Clostridium tetani; MTCC 449, 24 h): 250 mg/L (≈ 561 µM)
- MIC (Bacillus subtilis; MTCC 441, 24 h): 200 mg/L (≈ 449 µM)
- MIC (Escherichia coli; MTCC 443, 24 h): 125 mg/L (≈ 281 µM)
- MIC (Salmonella typhi; [3]): 200 mg/L (≈ 449 µM)
- MIC (Aspergillus fumigatus; MTCC 3008, 48 h): 250 mg/L (≈ 561 µM)
- MIC (Candida albicans; MTCC 227, 48 h): 1000 mg/L (≈ 2250 µM)
- inhibition at 250 µg/mL [1]: 79%
- MIC (Vibrio cholerae; MTCC 3906, 24 h): 250 mg/L (≈ 561 µM)
- MIC (Streptococcus pneumoniae; MTCC 1936, 24 h): 250 mg/L (≈ 561 µM)
- Activity [2]: 163 mmol

Molecule: Cc1nn(-c2cc(Cl)ccc2Cl)c2c1[C@@H]1c3c(ccc4c(C)cc(=O)oc34)OC[C@@H]1C(C)(C)O2
- MIC (Bacillus subtilis; MTCC 441, 24 h): 100 mg/L (≈ 201 µM)
- MIC (Escherichia coli; MTCC 443, 24 h): 100 mg/L (≈ 201 µM)
- MIC (Aspergillus fumigatus; MTCC 3008, 48 h): 500 mg/L (≈ 1010 µM)
- MIC (Candida albicans; MTCC 227, 48 h): 500 mg/L (≈ 1010 µM)
- MIC (Streptococcus pneumoniae; MTCC 1936, 24 h): 100 mg/L (≈ 201 µM)
- Activity [2]: 187 mmol

Molecule: Cc1ccc(-n2nc(C)c3c2OC(C)(C)[C@H]2CSc4nc5c(C)cccc5cc4[C@@H]32)cc1 (single isomer, unassigned)
- MIC (Clostridium tetani; MTCC 449, 24 h): 200 mg/L (≈ 453 µM)
- MIC (Bacillus subtilis; MTCC 441, 24 h): 100 mg/L (≈ 226 µM)
- MIC (Escherichia coli; MTCC 443, 24 h): 125 mg/L (≈ 283 µM)
- MIC (Salmonella typhi; [3]): 125 mg/L (≈ 283 µM)
- MIC (Aspergillus fumigatus; MTCC 3008, 48 h): 500 mg/L (≈ 1130 µM)
- MIC (Candida albicans; MTCC 227, 48 h): 250 mg/L (≈ 566 µM)
- inhibition at 250 µg/mL [1]: 91%
- MIC (Vibrio cholerae; MTCC 3906, 24 h): 200 mg/L (≈ 453 µM)
- MIC (Streptococcus pneumoniae; MTCC 1936, 24 h): 100 mg/L (≈ 226 µM)
- Activity [2]: 161 mmol

Molecule: GENTAMICIN
- MIC (Clostridium tetani): 5 mg/L
- MIC (Bacillus subtilis): 1 mg/L
- MIC (Escherichia coli): 0.05 mg/L
- MIC (Salmonella typhi; Salmonella enterica subsp. enterica serovar Typhi): 5 mg/L
- MIC (Vibrio cholerae): 5 mg/L
- MIC (Streptococcus pneumoniae): 0.5 mg/L

Molecule: NYSTATIN
- MIC (Aspergillus fumigatus): 100 mg/L
- MIC (Candida albicans): 100 mg/L

Molecule: O=C(N[C@H](CO)[C@H](O)c1ccc([N+](=O)[O-])cc1)C(Cl)Cl [CHLORAMPHENICOL]
- MIC (Clostridium tetani; MTCC 449, 24 h): 50 mg/L (≈ 155 µM)
- MIC (Bacillus subtilis; MTCC 441, 24 h): 50 mg/L (≈ 155 µM)
- MIC (Escherichia coli; MTCC 443, 24 h): 50 mg/L (≈ 155 µM)
- MIC (Salmonella typhi; [3]): 50 mg/L (≈ 155 µM)
- MIC (Vibrio cholerae; MTCC 3906, 24 h): 50 mg/L (≈ 155 µM)
- MIC (Streptococcus pneumoniae; MTCC 1936, 24 h): 50 mg/L (≈ 155 µM)

Molecule: CC1(C)S[C@@H]2[C@H](NC(=O)[C@H](N)c3ccccc3)C(=O)N2[C@H]1C(=O)O [AMPICILLIN]
- MIC (Clostridium tetani; MTCC 449, 24 h): 250 mg/L (≈ 715 µM)
- MIC (Bacillus subtilis; MTCC 441, 24 h): 250 mg/L (≈ 715 µM)
- MIC (Escherichia coli; MTCC 443, 24 h): 100 mg/L (≈ 286 µM)
- MIC (Salmonella typhi; [3]): 100 mg/L (≈ 286 µM)
- MIC (Vibrio cholerae; MTCC 3906, 24 h): 100 mg/L (≈ 286 µM)
- MIC (Streptococcus pneumoniae; MTCC 1936, 24 h): 100 mg/L (≈ 286 µM)

Molecule: COC1=CC(=O)C[C@@H](C)[C@]12Oc1c(Cl)c(OC)cc(OC)c1C2=O [GRISEOFULVIN]
- MIC (Aspergillus fumigatus; MTCC 3008, 48 h): 100 mg/L (≈ 283 µM)
- MIC (Candida albicans; MTCC 227, 48 h): 500 mg/L (≈ 1420 µM)

Molecule: O=C(O)c1cn(C2CC2)c2cc(N3CCNCC3)c(F)cc2c1=O [CIPROFLOXACIN]
- MIC (Escherichia coli; MTCC 443, 24 h): 25 mg/L (≈ 75.4 µM)
- MIC (Salmonella typhi; [3]): 25 mg/L (≈ 75.4 µM)
- MIC (Vibrio cholerae; MTCC 3906, 24 h): 25 mg/L (≈ 75.4 µM)
- MIC (Streptococcus pneumoniae; MTCC 1936, 24 h): 50 mg/L (≈ 151 µM)

Molecule: CCn1cc(C(=O)O)c(=O)c2cc(F)c(N3CCNCC3)cc21 [NORFLOXACIN]
- MIC (Clostridium tetani; MTCC 449, 24 h): 50 mg/L (≈ 157 µM)
- MIC (Bacillus subtilis; MTCC 441, 24 h): 100 mg/L (≈ 313 µM)
- MIC (Escherichia coli; MTCC 443, 24 h): 10 mg/L (≈ 31.3 µM)
- MIC (Salmonella typhi; [3]): 10 mg/L (≈ 31.3 µM)
- MIC (Vibrio cholerae; MTCC 3906, 24 h): 10 mg/L (≈ 31.3 µM)
- MIC (Streptococcus pneumoniae; MTCC 1936, 24 h): 10 mg/L (≈ 31.3 µM)
